Assay results of several laboratories.
Lines come from different studies, so protocols differ.
Target: Phosphatidylinositol 5-phosphate 4-kinase type-2 beta (PIP4K2B, Homo sapiens, UniProt P78356)
Sequence (P78356 1-416, as in one of the studies): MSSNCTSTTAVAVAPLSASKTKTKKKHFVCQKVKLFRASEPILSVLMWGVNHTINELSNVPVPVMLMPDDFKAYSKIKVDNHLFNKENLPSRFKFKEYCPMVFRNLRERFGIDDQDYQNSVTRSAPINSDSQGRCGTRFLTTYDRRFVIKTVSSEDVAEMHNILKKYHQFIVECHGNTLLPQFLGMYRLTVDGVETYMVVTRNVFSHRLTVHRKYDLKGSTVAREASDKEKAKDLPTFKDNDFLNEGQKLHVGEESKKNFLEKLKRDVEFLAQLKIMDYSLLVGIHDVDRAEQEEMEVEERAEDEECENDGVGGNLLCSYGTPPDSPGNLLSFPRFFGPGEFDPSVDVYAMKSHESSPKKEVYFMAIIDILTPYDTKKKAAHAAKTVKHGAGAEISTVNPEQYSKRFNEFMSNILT

CN(c1nccc(-c2cnn3ncccc23)n1)C1CC1  remaining binding (binding; 1 µM): 65%
COc1cnc(Nc2cccc(S(N)(=O)=O)c2)nc1N1CCN(c2ccccc2)C(=O)C1  remaining binding (binding; competition with immobilised ligand; 1 µM): 100%
COc1ccc2c(c1)O[C@H](c1ccc(OC)c(OC)c1)C[C@@H]2NC(=O)C1(c2ccc3c(c2)OC(F)(F)O3)CC1  remaining binding (cell-free assay; competition with immobilised ligand; 1 µM): 80%
CN(CCCC(F)(F)F)c1nccc(-c2cnn3ncccc23)n1  remaining binding (binding; 1 µM): 57%
Cc1nc(N2CC[C@@H](O)C2)ncc1-c1cc(C(F)(F)F)cc2[nH]ncc12  remaining binding (cell-free assay; competition with immobilised ligand; 1 µM): 100%
N[C@H]1CCN(c2nccc(-c3cnn4ncccc34)n2)C1  remaining binding (binding; 1 µM): 100%
Cc1c(NC(=O)c2cc(C(N)=O)nc3cc(F)ccc23)c(C(F)(F)F)nn1Cc1ccc(C(C)(C)C)cc1  remaining binding (cell-free assay; competition with immobilised ligand; 1 µM): 91%
FC(F)(F)Oc1cccc(-c2cnc3ccc(-c4ccncc4)nn23)c1  remaining binding (cell-free assay; competition with immobilised ligand; 5 µM): 100%
COc1ccnn2ncc(-c3ccnc(N(C)C)n3)c12  remaining binding (binding; 1 µM): 100%
C[C@H](c1ccnc(Nc2nc3ccc(-c4cc(N(C)C)ncn4)cc3[nH]2)c1)N1CCN(C(=O)CC(F)(F)F)CC1  remaining binding (cell-free assay; competition with immobilised ligand; 0.1 µM): 75%
CN(C)c1nccc(-c2cnc3ncccn23)n1  remaining binding (binding; 1 µM): 100%
CC(=O)c1c(NS(C)(=O)=O)c2cc(-c3ccc(Cl)cc3)c(-c3ccc(Cl)cc3Cl)nc2n(C)c1=O  remaining binding (cell-free assay; competition with immobilised ligand; 1 µM): 65%
O=C(NCCCN1CCOCC1)c1ccc(Nc2nccc(-c3cc4ccccc4s3)n2)cc1  remaining binding (binding; competition with immobilised ligand; 1 µM): 11%
Cc1cnn2ncc(-c3ccnc(N(C)C)n3)c2c1  remaining binding (binding; 1 µM): 47%
Nc1ncc2c(n1)-c1c([nH]c3ccc(C#CC4CC4)cc13)CCCC2  remaining binding (binding; competition with immobilised ligand; 1 µM): 86%
C[C@@H](c1cccc(C#N)c1)n1cc(Cl)cc(C(N)=O)c1=N  remaining binding (cell-free assay; competition with immobilised ligand; 1 µM): 73%
Cc1cnc(Nc2ccc(C(=O)N3CCC(N4CCCC4)CC3)cc2)nc1-c1cc2ccccc2s1  remaining binding (binding; competition with immobilised ligand; 1 µM): 8.8%
O=C(Nc1c[nH]nc1C(=O)NC1CCNCC1)c1cc(F)cc(F)c1  remaining binding (binding; competition with immobilised ligand; 1 µM): 88%
CCOCCn1cc(C(=O)Nc2ccc(-n3nc(-c4cccnc4)cc3C(F)(F)F)cn2)ccc1=O  remaining binding (cell-free assay; competition with immobilised ligand; 1 µM): 68%
COc1cc(Nc2nccc(-c3cnn4nc(OC)ccc34)n2)cc(C(F)(F)F)c1  remaining binding (binding; competition with immobilised ligand; 1 µM): 50%
COc1ncc2cc3ccccc3nc2c1C#N  remaining binding (cell-free assay; competition with immobilised ligand; 5 µM): 100%
O=C(c1ccc(Nc2nccc(-c3cc4ccccc4s3)n2)cc1)N1CCC(N2CCCC2)CC1  remaining binding (binding; competition with immobilised ligand; 1 µM): 11%
Cc1nc(NC(=O)N2CCC[C@H]2C(N)=O)sc1-c1ccnc(C(C)(C)C(F)(F)F)c1  remaining binding (binding; competition with immobilised ligand; 10 µM): 100%
